Source: PMC8458982 (The Journal of Biological Chemistry, 2021)

Experiments:
mTRPC6 mutant ^mE671C = molecular target: T1, mTRPC6 mutant ^mE671C (Mus musculus, UniProt Q61143, E671C); experiment: whole-cell patch-clamp, mTRPC6 mutant E671C; type: cell-based
T1 sequence (Q61143 1-930 E671C): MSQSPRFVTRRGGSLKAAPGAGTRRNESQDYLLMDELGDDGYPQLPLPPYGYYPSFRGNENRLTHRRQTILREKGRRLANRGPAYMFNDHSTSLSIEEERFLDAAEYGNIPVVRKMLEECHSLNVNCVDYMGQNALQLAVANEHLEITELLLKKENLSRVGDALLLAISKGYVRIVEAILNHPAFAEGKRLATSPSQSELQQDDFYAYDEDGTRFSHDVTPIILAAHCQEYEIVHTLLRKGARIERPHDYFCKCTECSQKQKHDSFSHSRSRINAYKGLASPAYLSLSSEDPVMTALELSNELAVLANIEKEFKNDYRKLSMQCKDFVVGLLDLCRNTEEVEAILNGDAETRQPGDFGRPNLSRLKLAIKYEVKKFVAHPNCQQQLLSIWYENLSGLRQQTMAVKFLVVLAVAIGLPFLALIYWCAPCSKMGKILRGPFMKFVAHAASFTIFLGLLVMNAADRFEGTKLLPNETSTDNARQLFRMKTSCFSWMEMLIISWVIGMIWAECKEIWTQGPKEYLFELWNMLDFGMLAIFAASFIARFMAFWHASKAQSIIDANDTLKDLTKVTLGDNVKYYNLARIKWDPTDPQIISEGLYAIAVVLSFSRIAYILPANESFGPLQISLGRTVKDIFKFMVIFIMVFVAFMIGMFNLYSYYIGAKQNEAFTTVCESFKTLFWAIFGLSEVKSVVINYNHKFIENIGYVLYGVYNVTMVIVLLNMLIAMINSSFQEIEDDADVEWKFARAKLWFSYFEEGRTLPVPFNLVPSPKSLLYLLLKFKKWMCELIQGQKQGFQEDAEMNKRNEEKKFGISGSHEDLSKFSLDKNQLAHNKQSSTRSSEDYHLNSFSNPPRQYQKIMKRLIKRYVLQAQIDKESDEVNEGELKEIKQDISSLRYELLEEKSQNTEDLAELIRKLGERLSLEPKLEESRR
Outline: (§1)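 Transiently transfected HEK293 cells expressing mouse or human TRPC6 WT, or sequence-verified mouse point mutants, recorded 24–48 h post-transfection. Conventional whole-cell clamp at −60 mV and 23 °C, gap-free; test compound applied by Y-tube. Pipette: CsCl/HEPES/BAPTA, 400 nM free Ca2+, pH 7.2. Bath: NaCl-based, 2 mM CaCl2, pH 7.4. EC50 from Hill fit of concentration–current data. Mutant screen used current ratios (10/5 μM or 3/1 μM). At least 3 transfection batches.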

mTRPC6 mutant ^mT487L = experiment: whole-cell patch-clamp, mTRPC6 mutant T487L; type: cell-based, mouse; settings: ^mT487L (S1 pocket)
Outline: as §1

hTRPC6 mutant ^hK676R = hTRPC6 mutant ^hK676R (Homo sapiens, UniProt Q9Y210, K676R); experiment: whole-cell patch-clamp, hTRPC6 mutant K676R; type: cell-based
Chain of hTRPC6 mutant ^hK676R (Q9Y210 whole entry K676R): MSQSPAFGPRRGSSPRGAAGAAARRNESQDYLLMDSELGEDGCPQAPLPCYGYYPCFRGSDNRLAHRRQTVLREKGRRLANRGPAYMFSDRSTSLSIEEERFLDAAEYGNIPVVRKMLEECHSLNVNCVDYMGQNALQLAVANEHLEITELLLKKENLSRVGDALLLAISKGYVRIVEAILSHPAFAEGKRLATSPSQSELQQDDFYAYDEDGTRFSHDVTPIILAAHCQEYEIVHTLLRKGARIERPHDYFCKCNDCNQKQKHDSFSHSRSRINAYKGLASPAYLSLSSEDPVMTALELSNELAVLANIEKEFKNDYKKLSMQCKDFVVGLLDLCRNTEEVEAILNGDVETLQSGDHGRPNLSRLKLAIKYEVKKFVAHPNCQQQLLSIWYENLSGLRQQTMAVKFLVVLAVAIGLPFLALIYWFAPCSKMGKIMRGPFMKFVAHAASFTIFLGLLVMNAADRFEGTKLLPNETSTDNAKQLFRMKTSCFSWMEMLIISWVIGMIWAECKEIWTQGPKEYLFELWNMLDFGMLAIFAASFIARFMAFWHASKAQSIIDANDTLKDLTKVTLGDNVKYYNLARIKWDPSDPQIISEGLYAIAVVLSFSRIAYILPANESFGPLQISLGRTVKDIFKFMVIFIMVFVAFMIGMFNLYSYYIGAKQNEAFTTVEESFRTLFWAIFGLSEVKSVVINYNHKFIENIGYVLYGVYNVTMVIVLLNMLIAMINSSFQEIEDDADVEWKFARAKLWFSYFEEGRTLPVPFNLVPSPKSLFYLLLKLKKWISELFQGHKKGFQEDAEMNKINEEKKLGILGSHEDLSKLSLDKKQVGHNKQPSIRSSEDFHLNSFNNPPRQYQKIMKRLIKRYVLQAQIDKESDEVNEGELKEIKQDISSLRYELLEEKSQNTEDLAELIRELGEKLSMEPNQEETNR

CCOC(=O)N1CCC(c2cc(O)n3nc(C)c(-c4ccc(F)cc4)c3n2)CC1 [M085, Ethyl 4-(3-(4-fluorophenyl)-7-hydroxy-2-methylpyrazolo[1,5-a]pyrimidin-5-yl)piperidine-1-carboxylate]
EC50 (mTRPC6 mutant ^mE671C): 23.3 ± 6.86 µM
ratio of M085 activation current I10 μM/I5 μM (mTRPC6 mutant ^mE671C; ^mE671C (S2 pocket)): 4.16 ± 0.87
Imax (maximal current density) (mTRPC6 mutant ^mE671C; ^mE671C, 100 μM agonist): 24.09 ± 4.53 pA/pF
agonist-mediated activation after DTNB treatment (mTRPC6 mutant ^mE671C; mTRPC6^E671C, DTNB 2 mM): completely inhibited
agonist current after DTT removal of TNB moiety (mTRPC6 mutant ^mE671C; mTRPC6^E671C, after DTNB then DTT 10 mM): partially “recovered”
ratio of M085 activation current I10 μM/I5 μM (mTRPC6 mutant ^mT487L): 1.26 ± 0.22
EC50 (hTRPC6 mutant ^hK676R): 44 ± 5.75 µM
